In ChEMBL document CHEMBL4819043, “1,3-Benzodioxole-based fibrate derivatives as potential hypolipidemic and hepatoprotective agents” (2021):
Values belong to the compound of their own block, whether it stands above or below them. Activity calls are given as the source filed them. The rule behind the calls is not given here.

Key:
[1] = system: Mus musculus; assay: Antiinflammatory activity against mouse model of HFD-induced hyperlipidemia assessed as decrease in IL-6 level at 67 mg/kg, IG; assay type: functional, organism-based
Summary of the method: (§1)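 Mice with high-fat-diet-induced hyperlipidemia, given 67 or 13 mg/kg intragastrically. Serum was assayed for TC, TG, HDL-C and LDL-C, for SOD, GSH-PX and MDA, for IL-6 and TNF-α, and for AST and ALT. Values were compared with the model group. n = 12 per group; mean ± SEM.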

[2] = system: Mus musculus; assay: Hypolipidemic activity in KM mouse model of Triton WR 1339-induced hyperlipidemia assessed as reduction in serum TG level administered IG for 1 week and measured on day 7; assay type: functional, organism-based; settings: time 1.0 weeks
[3] = system: Mus musculus; assay: Hypolipidemic activity in KM mouse model of Triton WR 1339-induced hyperlipidemia assessed as reduction in serum TG level at 0.121 mmol/Kg, IG administered for 1 week and measured on day 7 relative to control; assay type: functional; set-up: scale not given: the % may be the effect or the level left; settings: time 1 weeks
[4] = system: Mus musculus; assay: Hepatoprotective activity against mouse model of HFD-induced hyperlipidemia assessed as decrease in AST level at 67 mg/kg, IG; assay type: functional, organism-based; summary of the method: as §1
[5] = system: Mus musculus; assay: Antioxidant activity in mouse model of HFD-induced hyperlipidemia assessed as increase in SOD level at 67 mg/kg, IG; assay type: functional, organism-based; summary of the method: as §1
[6] = system: Mus musculus; assay: Hypolipidemic activity in KM mouse model of Triton WR 1339-induced hyperlipidemia assessed as reduction in serum TG level at 1.086 mmol/Kg, IG administered for 1 week and measured on day 7 relative to control; assay type: functional; set-up: scale not given: the % may be the effect or the level left; settings: time 1 weeks
[7] = system: Mus musculus; assay: Hypolipidemic activity in mouse model of HFD-induced hyperlipidemia assessed as increase in serum HDL-C level at 67 mg/kg, IG relative to control; assay type: functional; summary of the method: as §1
[8] = system: Mus musculus; assay: Antioxidant activity in mouse model of HFD-induced hyperlipidemia assessed as increase in GSH-PX level at 67 mg/kg, IG; assay type: functional, organism-based; summary of the method: as §1
[9] = system: Mus musculus; assay: Hypolipidemic activity in KM mouse model of Triton WR 1339-induced hyperlipidemia assessed as reduction in serum TC level at 0.362 mmol/Kg, IG administered for 1 week and measured on day 7; assay type: functional, organism-based; settings: time 1.0 weeks
[10] = system: Mus musculus; assay: Antioxidant activity in mouse model of HFD-induced hyperlipidemia assessed as decrease in MDA level at 67 mg/kg, IG; assay type: functional, organism-based; summary of the method: as §1
[11] = system: Mus musculus; assay: Antiinflammatory activity against mouse model of HFD-induced hyperlipidemia assessed as decrease in TNF-alpha level at 67 mg/kg, IG; assay type: functional, organism-based; summary of the method: as §1
[12] = system: Mus musculus; assay: Hypolipidemic activity in KM mouse model of Triton WR 1339-induced hyperlipidemia assessed as reduction in serum TG level at 0.362 mmol/Kg, IG administered for 1 week and measured on day 7; assay type: functional, organism-based; settings: time 1.0 weeks
[13] = system: Mus musculus; assay: Hypolipidemic activity in KM mouse model of Triton WR 1339-induced hyperlipidemia assessed as reduction in serum TC level at 0.121 mmol/Kg, IG administered for 1 week and measured on day 7 relative to control; assay type: functional; set-up: scale not given: the % may be the effect or the level left; settings: time 1 weeks
[14] = system: Mus musculus; assay: Hypolipidemic activity in KM mouse model of Triton WR 1339-induced hyperlipidemia assessed as reduction in serum TG level at 0.362 mmol/Kg, IG administered for 1 week and measured on day 7 relative to control; assay type: functional; set-up: scale not given: the % may be the effect or the level left; settings: time 1 weeks
[15] = system: Mus musculus; assay: Hypolipidemic activity in mouse model of HFD-induced hyperlipidemia assessed as reduction in serum TG level at 67 mg/kg, IG; assay type: functional, organism-based; summary of the method: as §1
[16] = system: Mus musculus; assay: Hypolipidemic activity in KM mouse model of Triton WR 1339-induced hyperlipidemia assessed as reduction in serum TC level at 0.362 mmol/Kg, IG administered for 1 week and measured on day 7 relative to control; assay type: functional; set-up: scale not given: the % may be the effect or the level left; settings: time 1 weeks
[17] = system: Mus musculus; assay: Hypolipidemic activity in KM mouse model of Triton WR 1339-induced hyperlipidemia assessed as reduction in serum MDA level at 0.362 mmol/Kg, IG administered for 1 week and measured on day 7; assay type: functional, organism-based; settings: time 1.0 weeks
[18] = system: Mus musculus; assay: Upregulation of PPAR-alpha expression in mouse model of HFD-induced hyperlipidemia at 67 mg/kg, IG by Western blot analysis; assay type: functional, organism-based
Summary of the method: (§2)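 Hepatic PPAR-α expression measured in liver tissue of mice with high-fat-diet-induced hyperlipidemia, dosed intragastrically at 67 or 13 mg/kg. Compared with the model group. n = 6; mean ± SEM.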

[19] = system: Mus musculus; assay: Hypolipidemic activity in KM mouse model of Triton WR 1339-induced hyperlipidemia assessed as reduction in serum TC level at 1.086 mmol/Kg, IG administered for 1 week and measured on day 7 relative to control; assay type: functional; set-up: scale not given: the % may be the effect or the level left; settings: time 1 weeks
[20] = system: Mus musculus; assay: Hypolipidemic activity in KM mouse model of Triton WR 1339-induced hyperlipidemia assessed as reduction in serum TC level administered IG for 1 week and measured on day 7 relative to control; assay type: functional, organism-based; settings: time 1.0 weeks
[21] = system: Mus musculus; assay: Hypolipidemic activity in mouse model of HFD-induced hyperlipidemia assessed as reduction in number of lipid droplets in liver at 67 mg/kg, IG by oil red-O staining based assay; assay type: functional, organism-based
Summary of the method: (§3)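 Livers from mice with high-fat-diet-induced hyperlipidemia, dosed intragastrically at 67 or 13 mg/kg. Liver sections were stained for lipid (oil red O; Sudan III with hematoxylin, 100×), and relative hepatic lipid accumulation was quantified. Mean of six independent experiments ± SEM, compared with the model group.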

[22] = system: Mus musculus; assay: Hypolipidemic activity in mouse model of HFD-induced hyperlipidemia assessed as reduction in serum TC level at 67 mg/kg, IG; assay type: functional, organism-based; summary of the method: as §1
[23] = system: Mus musculus; assay: Hepatoprotective activity against mouse model of HFD-induced hyperlipidemia assessed as decrease in ALT level at 67 mg/kg, IG; assay type: functional, organism-based; summary of the method: as §1
[24] = system: Mus musculus; assay: Hypolipidemic activity in mouse model of HFD-induced hyperlipidemia assessed as reduction in serum LDL-C level at 67 mg/kg, IG; assay type: functional, organism-based; summary of the method: as §1
[25] = system: Mus musculus; assay: Hypolipidemic activity in mouse model of HFD-induced hyperlipidemia assessed as increase in serum HDL-C level at 13 mg/kg, IG relative to control; assay type: functional; summary of the method: as §1
[26] = system: Mus musculus; assay: Upregulation of PPAR-alpha expression in mouse model of HFD-induced hyperlipidemia at 13 mg/kg, IG by Western blot analysis; assay type: functional, organism-based; summary of the method: as §2
[27] = system: Mus musculus; assay: Antioxidant activity in mouse model of HFD-induced hyperlipidemia assessed as increase in GSH-PX level at 13 mg/kg, IG; assay type: functional, organism-based; summary of the method: as §1
[28] = system: Mus musculus; assay: Hepatoprotective activity against mouse model of HFD-induced hyperlipidemia assessed as decrease in AST level at 13 mg/kg, IG; assay type: functional, organism-based; summary of the method: as §1
[29] = system: Mus musculus; assay: Hypolipidemic activity in mouse model of HFD-induced hyperlipidemia assessed as reduction in serum TG level at 13 mg/kg, IG; assay type: functional, organism-based; summary of the method: as §1
[30] = system: Mus musculus; assay: Antioxidant activity in mouse model of HFD-induced hyperlipidemia assessed as decrease in MDA level at 13 mg/kg, IG; assay type: functional, organism-based; summary of the method: as §1
[31] = system: Mus musculus; assay: Hepatoprotective activity against mouse model of HFD-induced hyperlipidemia assessed as decrease in ALT level at 13 mg/kg, IG; assay type: functional, organism-based; summary of the method: as §1
[32] = system: Mus musculus; assay: Hypolipidemic activity in mouse model of HFD-induced hyperlipidemia assessed as reduction in serum LDL-C level at 13 mg/kg, IG; assay type: functional, organism-based; summary of the method: as §1
[33] = system: Mus musculus; assay: Hypolipidemic activity in mouse model of HFD-induced hyperlipidemia assessed as reduction in serum TC level at 13 mg/kg, IG; assay type: functional, organism-based; summary of the method: as §1
[34] = system: Mus musculus; assay: Hypolipidemic activity in mouse model of HFD-induced hyperlipidemia assessed as reduction in number of lipid droplets in liver at 13 mg/kg, IG by oil red-O staining based assay; assay type: functional, organism-based; summary of the method: as §3

Compound: O=C(CCCCCOc1ccc2c(c1)OCO2)Oc1ccc2c(c1)OCO2
- Activity [1]: Active
- Activity [2]: Dose-Dependent Effect
- Activity [3]: 10.4%
- Activity [4]: Active
- Activity [5]: Active
- Activity [6]: 74.1%
- Activity [7]: 15%
- Activity [8]: Active
- Activity [9]: Active
- Activity [10]: Active
- Activity [11]: Active
- Activity [12]: Active
- Activity [13]: 14.3%
- Activity [14]: 68.8%
- Activity [15]: Active
- Activity [16]: 67.3%
- Activity [17]: Active
- Activity [18]: Active
- Activity [19]: 70.1%
- Activity [20]: Dose-Dependent Effect
- Activity [21]: Active
- Activity [22]: Active
- Activity [23]: Active
- Activity [24]: Active

Compound: O=C(CCCOc1ccc2c(c1)OCO2)Oc1ccc2c(c1)OCO2
- Activity [9]: Active
- Activity [12]: Active

Compound: O=C(CCCCOc1ccc2c(c1)OCO2)Oc1ccc2c(c1)OCO2
- Activity [9]: Active
- Activity [12]: Active
- Activity [17]: Active

Compound: O=C(COc1ccc2c(c1)OCO2)Oc1ccc2c(c1)OCO2
- Activity [9]: Active
- Activity [12]: Active

Compound: CC(C)OC(=O)C(C)(C)Oc1ccc(C(=O)c2ccc(Cl)cc2)cc1 [FENOFIBRATE]
- Activity [25]: 20%
- Activity [26]: Active
- Activity [27]: Active
- Activity [28]: inactive
- Activity [29]: Active
- Activity [30]: inactive
- Activity [31]: inactive
- Activity [32]: Active
- Activity [33]: inactive
- Activity [34]: Active

Now from value to compound:

- Activity [9]: Active
Compound: CCOC(=O)CCCCOc1ccc2c(c1)OCO2

- Activity [12]: Active
Compound: O=C(O)COc1ccc2c(c1)OCO2

- Activity [9]: Active
Compound: CCOC(=O)COc1ccc2c(c1)OCO2

- Activity [9]: Active
- Activity [12]: Active
Compound: O=C(O)CCCCOc1ccc2c(c1)OCO2

- Activity [9]: Active
- Activity [12]: Active
Compound: CCOC(=O)CCCOc1ccc2c(c1)OCO2

- Activity [9]: Active
- Activity [12]: Active
Compound: CCOC(=O)CCCCCOc1ccc2c(c1)OCO2

- Activity [9]: Active
- Activity [12]: Active
Compound: O=C(O)CCCCCOc1ccc2c(c1)OCO2
